Screening data deposited in PubChem BioAssay by several laboratories.
HCV NS3 hel inh – HCV NS3 helicase inhibition. inhibition, % at 10.9 µM. 290,000 tested, 0.56% active. NS3 helicase DNA unwinding, Cy5 molecular beacon fluorescence;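 active means inhibition above the mean of all tested compounds plus 3 SD, set per campaign, cut at about 35% in these data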;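 further: 0% = DMSO wells and 100% = thioflavine S control wells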
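Material: hepatitis C virus NS3 helicase domain fragment enzyme; measured by: Cy5 fluorescence, 0 and 60 min reads; control set: DMSO and thioflavine S; incubation: 60 min unwinding reaction at 25 °C after ATP addition; read-out basis: % inhibition from 60/0 min fluorescence ratio, DMSO 0%, thioflavine S 100%; repeats: singlicate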
PHOSPHO1 block – PHOSPHO1 (human) inhibition | recombinant PHOSPHO1, absorbance phosphatase assay | inhibition, % at 13.3 µM | 290,000 tested, 1.1% active | AID 1565; in the data active means inhibition above about 60%
Target sequence (Q8TCT1 whole entry, looked up): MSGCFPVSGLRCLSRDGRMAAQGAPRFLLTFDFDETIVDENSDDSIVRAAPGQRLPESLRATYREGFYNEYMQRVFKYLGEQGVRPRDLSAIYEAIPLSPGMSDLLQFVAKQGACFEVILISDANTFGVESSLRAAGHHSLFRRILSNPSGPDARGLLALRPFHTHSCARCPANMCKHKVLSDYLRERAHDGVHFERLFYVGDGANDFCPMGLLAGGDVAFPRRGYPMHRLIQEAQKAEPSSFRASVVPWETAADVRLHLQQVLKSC
SUMO HTRF inh – inhibitors of human SUMOylation (UBC9). P63279. HTRF SUMOylation assay, SAE1/SAE2 + UBC9, in vitro. inhibition, % at 35 µM. 290,000 tested, 0.36% active. AID 2006; in the data active means inhibition above about 50%, passing the limit was not always enough
Target sequence (P63279 whole entry, looked up): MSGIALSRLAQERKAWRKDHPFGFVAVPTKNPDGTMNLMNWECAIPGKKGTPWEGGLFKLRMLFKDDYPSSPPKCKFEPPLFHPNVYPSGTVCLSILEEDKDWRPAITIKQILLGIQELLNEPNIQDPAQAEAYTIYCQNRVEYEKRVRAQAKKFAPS
IMP-1 inhibitor – blocks Pseudomonas aeruginosa IMP-1 metallo-beta-lactamase; purified IMP-1, nitrocefin hydrolysis, epi-absorbance fluorescence; AID 1556; 290,000 tested, 0.45% active; inhibition, % at 5.6 µM;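 active means inhibition above the mean plus 3 SD of all compounds in the same screening run, cut at about 4.5% in these data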;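 further: 0% = IMP-1 with DMSO and 100% = DMSO wells lacking enzyme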
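System: Purified recombinant IMP-1 metallo-beta-lactamase enzyme | Measured by: Fluorescence quenching readout, ex 480/em 530 nm | Replication: Singlicate | Incubation: 15 min preincubation plus 25 min reaction at 25 °C | Evaluation: Percent inhibition from optical density relative to buffer-blank wells | Benchmarks: DMSO with and without IMP-1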
VIM-2 inh – inhibitors of Pseudomonas aeruginosa VIM-2 metallo-beta-lactamase; inhibition, % at 5.6 µM; AID 1527; 290,000 tested, 0.89% active; purified VIM-2, nitrocefin hydrolysis, epi-absorbance fluorescence;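 active means inhibition above the mean of all tested compounds plus 3 SD, cutoff set per screening run, cut at about 7.5% in these data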;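 further: red hydrolysis product quenches plate fluorescence so inhibitors raise well fluorescence; 0% = enzyme with DMSO and 100% = DMSO without enzyme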
core dimer inh – blocks dimerization of HCV core protein; TR-FRET GST/Flag-core106 dimerization, 1536-well; inhibition, % at 5 µM; 300,000 tested, 0.33% active;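 active means inhibition above the mean of all tested compounds plus 3 SD, set per screening campaign, cut at about 45% in these data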
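Assay system: Tagged HCV core106 pair (GST and Flag) | Buffer or medium: KF-containing HEPES buffer, pH 7.45, DTT, CHAPS, BSA | Also added: Eu donor and XL665 acceptor anti-tag antibodies | Dosing: One concentration, 5 µM, in 0.5% DMSO | Timing: 4 h at 22.5 °C | Technique: TR-FRET 671 and 617 nm emission | Repeats: Singlicate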
Active calls of the source: *; · = no result shown. The list is not random: actives were taken first. Their share in the collection is about 3.1%.

SMILES	HCV NS3 hel inh	PHOSPHO1 block	SUMO HTRF inh	IMP-1 inhibitor	VIM-2 inh	core dimer inh
CCOc1c(O)ccc(/C=C2\SC(=S)NC2=O)c1[N+](=O)[O-]	32	30	50*	-2	0	-15
C=CCSc1nnc2c(n1)OC(C)=Nc1ccc(Br)cc1-2	3	-144	10	-3	-2	3
O=C(c1ccc(Cl)nc1)N1CCN(S(=O)(=O)c2ccc(Cl)cc2)CC1	-18	20	-7	-1	-1	-1
Cn1ncc2c(=O)[nH]cnc21	4	13	14	-2	0	-5
COc1ccc(-c2csc(NC(=O)Cc3cccc4ccccc34)c2C(=O)O)cc1	-14	53	24	7.7*	0	·
CN1CCN(C(=O)c2ccccc2NC(=O)c2ccccc2)CC1	4	56	4	-3	-4	·
O=C(Nc1nnc(C2CC2)s1)C1Cc2ccccc2CN1C(=O)c1ccco1 (stereo unspecified)	19	-25	16	-5	-8	54*
Cc1ccc(CC(=O)Nc2ccccc2N2CCOCC2)cc1C	7	14	7	6.3*	-6	4
CC(OC(=O)C1=COCCO1)C(=O)NC(C)c1ccc(Cl)cc1Cl (stereo unspecified)	·	·	·	·	·	-8
Oc1ccc(N2CCN(c3ncnc4sc5c(c34)CCC5)CC2)cc1	9	75*	36	-4	1	6
COc1ccccc1Oc1ccc2c(c1)C(=O)N(c1ccc(Br)c3cccnc13)C2=O	6	10	0	4.9*	-1	24
CCOC(=O)N1CCC(N2CCN(C3CCCC3)C(CCO)C2)CC1 (stereo unspecified)	1	18	11	-3	-2	0
COc1cc(OC)c(C2CC(=O)N3CN(c4ccccc4C)CSC3=C2C#N)cc1OC (stereo unspecified)	14	11	24	-2	-2	13
CCn1c2ccccc2c2cc(NC(=O)Cc3ccc(S(=O)(=O)N4CCOCC4)s3)ccc21	-26	-23	2	0	2	60*
Cc1cc(C)c(S(=O)(=O)NCCC2CCCN2C)c(C)c1 (stereo unspecified)	1	18	18	-2	-3	-4
CCOC(=O)c1c(C)n(S(=O)(=O)c2ccc(C)cc2)c2ccc(O)c(C(=O)O)c12	-25	28	5	0	5	12
CN=c1scc(-c2ccc([N+](=O)[O-])cc2)n1/N=C/c1ccco1	11	32	23	-2	0	22
O=C(CCC1N=C2c3ccccc3N=C(SCC(=O)NCc3ccco3)N2C1=O)NCc1ccco1 (stereo unspecified)	15	-27	20	-2	-2	5
CCCCc1ccc(NC(=S)NCc2ccc(OC)cc2)cc1	-4	42	-8	-2	-2	6
COC(=O)c1sc(-c2cccs2)cc1N	28	37	14	13*	3	2
CC(CCc1ccco1)NC(=O)c1cccc2c1C(=O)N(C1CCCCC1)C2 (stereo unspecified)	29	-7	-3	-2	-2	21
O=C(NCCCN1CCCCC1)c1ccc2c(c1)NC(=O)c1ccccc1S2	-37	28	6	-5	-2	-7
CCCN(CCC)CCCNC(=O)c1cc2c(=O)[nH]c3ccccc3c2n1C	-9	-16	-8	-1	8.9*	-4
Oc1c(C(c2ccco2)N2CCOCC2)sc2ncnn12 (stereo unspecified)	0	90*	26	-1	0	11
c1ccc(-c2nc(N3CCCCCC3)c3ccccc3n2)nc1	-14	2	-103	5.8*	3	6
Fc1ccccc1-c1nnc2ccc3ccccc3n12	-5	44	0	4.8*	-2	7
C=CCNC(=O)O/N=C/c1csc([N+](=O)[O-])c1	5	1	16	0	-2	1
Cn1c(OCc2cccnc2)nc2c1c(=O)n(Cc1ccccc1)c(=O)n2C	-5	27	0	-2	8.7*	2
O=C(Nc1ccc([N+](=O)[O-])cc1)N1CCCCC1	-5	37	12	0	-2	3
